Consider 12 molecules from ChEMBL document CHEMBL3792370, “New pseudodimeric aurones as palm pocket inhibitors of Hepatitis C virus RNA-dependent RNA polymerase” (Eur J Med Chem, 2016).

Data set [1] in a line: Inhibition of HCV J4 genotype 1b recombinant His-tagged NS5B truncated at 21 C-terminal expressed in Escherichia coli C41 (DE3) assessed as synthesis of […]. Also on record: species or system Hepatitis C virus isolate HC-J4.
The nature of data set [2]: Inhibition of HCV J4 genotype 1b recombinant His-tagged NS5B truncated at 21 C-terminal P495L mutant expressed in Escherichia coli C41 (DE3) assessed as synthesis of […]. More on the design: species or system Hepatitis C virus isolate HC-J4.
Data set [3] has as its system Hepatitis C virus. Kind of data set: Antiviral activity against HCV genotype 2a/2a J6/JFH1 model infected in Huh7.5 cells after 72 hrs by luciferase reporter gene assay. Particulars: subtype 2a J6/JFH1, Huh7.5, 72 h. The class given is functional, organism-based, Hepacivirus hominis. Summed up: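 Huh7.5 cells were seeded at 10 000 cells/well and infected 24 h later with J6/JFH1 HCVcc, then incubated overnight at 37°C. Cells were washed and given increasing compound concentrations in medium with 1% DMSO for 72 h at 37°C. After a PBS wash, cells were lysed in Renilla lysis buffer and luciferase activity was read for 10 s.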

The subject of data set [4] is Hepatitis C virus isolate HC-J4. Put plainly: Inhibition of HCV J4 genotype 1b recombinant His-tagged NS5B truncated at 21 C-terminal H95Q mutant expressed in Escherichia coli C41 (DE3) assessed as synthesis of […].
Data set [5] has as its system HEK293. Put plainly: Cytotoxicity against HEK293 cells at 50 uM after 72 hrs by MTT assay. Particulars: human, hek293, 72 h.

Structures are written as SMILES. The source made the active and inactive calls. The rule behind the calls is not given here.

As for `O=C1/C(=C/c2ccc(/C=C3\Oc4cc(O)cc(O)c4C3=O)cc2)Oc2cc(O)cc(O)c21`, the IC50 was found to be 1.3 µM in data set [1] and 1.5 µM in data set [2]. In addition, in data set [3], the 50% effective concentration (EC50) worked out at 202 µM. For the same molecule, the outcome in data set [4] was inactive. In data set [5], the Activity result was “Non-toxic”.

Turning to `O=C1/C(=C/c2ccc(OCC(COc3ccc(/C=C4\Oc5cc(O)cc(O)c5C4=O)cc3)C3CCCCC3)cc2)Oc2cc(O)cc(O)c21` (stereo unspecified), in data set [1], the IC50 amounted to 2 µM. Further, the EC50 in data set [3] worked out at 42 µM.

`O=C1/C(=C/c2ccc(-c3ccccc3/C=C3\Oc4cc(O)cc(O)c4C3=O)cc2)Oc2cc(O)cc(O)c21`: the IC50 in data set [1] came to 6 µM.

Regarding `COc1c(-c2ccc3cc(NS(C)(=O)=O)ccc3c2)cc(-n2ccc(=O)[nH]c2=O)cc1C(C)(C)C` [DASABUVIR], the IC50 in data set [1] stood at 0.6 µM. In data set [3], this molecule had an EC50 of 9.1 µM.

As for `COc1cc(OC)c2c(c1)O/C(=C\c1cccc(/C=C3\Oc4cc(OC)cc(OC)c4C3=O)c1)C2=O`, the Activity result in data set [5] is on record as “Non-toxic”.

In data set [3], `CC(C)CC(COc1ccc(/C=C2\Oc3ccccc3C2=O)cc1)COc1ccc(/C=C2\Oc3ccccc3C2=O)cc1` displayed an EC50 of over 400 µM.

With `O=C1/C(=C/c2cccc(/C=C3\Oc4cc(O)cc(O)c4C3=O)c2)Oc2cc(O)cc(O)c21`, the 50% inhibitory concentration (IC50) in data set [1] was found to be 3.6 µM.

Turning to `O=C1/C(=C/c2ccc(OCC(COc3ccc(/C=C4\Oc5cc(O)cc(O)c5C4=O)cc3)CC3CCCCC3)cc2)Oc2cc(O)cc(O)c21` (stereo unspecified), in data set [1], the IC50 was 1.8 µM. In data set [3], this molecule showed a concentration giving a half-maximal response (EC50) of 90 µM.

For the molecule `CC(C)CC(COc1ccc(/C=C2\Oc3cc(O)cc(O)c3C2=O)cc1)COc1ccc(/C=C2\Oc3cc(O)cc(O)c3C2=O)cc1`, the IC50 in data set [1] is 1.9 µM. This molecule also yielded an EC50 in data set [3] of 76 µM.

Regarding `O=C1/C(=C/c2ccc(-c3cccc(/C=C4\Oc5cc(O)cc(O)c5C4=O)c3)cc2)Oc2cc(O)cc(O)c21`, in data set [1], the IC50 was 3.1 µM.

Consider `O=C1/C(=C/c2ccc(OCCCOc3ccc(/C=C4\Oc5cc(O)cc(O)c5C4=O)cc3)cc2)Oc2cc(O)cc(O)c21`, for which the IC50 in data set [1] stood at 1.5 µM. For the same molecule, the EC50 in data set [3] turned out to be 214 µM.

Regarding `O=C1/C(=C/c2ccc(OCC(COc3ccc(/C=C4\Oc5cc(O)cc(O)c5C4=O)cc3)C3CCCC3)cc2)Oc2cc(O)cc(O)c21` (stereo unspecified), in data set [1], the IC50 was 1.9 µM.
